# Source: PubChem (SRMLSC)
# Yeast life ext: compounds extending yeast replicative lifespan, primary screen, S. cerevisiae, OD615; S. cerevisiae growth with nicotinamide; deaD strain in restrictive glucose medium; inhibition of the nicotinamide effect, % at 10 µM; actives 0.68% (n = 130,000); AID 775, 2007;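 active means inhibition above a set limit, placed 3 SD over the median of all compounds, cut at about 26% in these data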;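 further: 0% = nicotinamide-treated wells and 100% = cells grown without nicotinamide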
#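 Material: Modified budding yeast, DeaD strain | Medium: Restrictive glucose medium | Probe or stimulus: 1.5 mM nicotinamide | Dosing: Single dose 10 µM compound, 0.25% DMSO | Times: 48 h at 30 °C | Technique: OD615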
# RAM inhibit: inhibitors of the yeast RAM network, primary screen, dse1pr::URA3 reporter, 5-FOA selection; S. cerevisiae dse1pr::URA3 reporter, 5-FOA growth OD615, 2 d; analog-sensitive cbk1-as2 kinase mutant strain; inhibition, % at 50 µM; actives 1.8% (n = 190,000);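 active means inhibition above a set limit, 3 SD over mean compound inhibition, cut at about 8.4% in these data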;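 further: 0% = DMSO-only wells with no growth and 100% = 10 µM 1-NA-PP1 full growth; inhibition rescues growth on 5-FOA so higher OD means more RAM inhibition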
# Yeast growth inh: growth inhibitors of yeast BB579 in restrictive medium, primary screen, yeast lifespan-shortening project, S. cerevisiae. inhibition, % at 10 µM. OD615, 48 h. actives 0.51% (n = 140,000);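 active means inhibition above a set limit, 3 SD over the mean compound inhibition, cut at about 44% in these data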
#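 Detection: OD615 turbidity measurement; Material: Saccharomyces cerevisiae DeaD strain BB579, replicative lifespan model yeast; Timing: 48 h exposure, 30 °C; Doses: single 10 µM dose; Medium: CSMM-D restrictive synthetic medium containing dextrose (glucose); Controls: amphotericin B at 10 µg/mL as positive control.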
# RAM efflux-def: 5-FOA growth of efflux-deficient control yeast, dose response, counter-screen for RAM network inhibitor project, S. cerevisiae, OD615 | shares compounds with RAM inhibit | S. cerevisiae efflux-deficient reporter strain, 5-FOA growth OD615, 2 days | max inhibition, % | 1,200 tested, under 10 active; call rule not given here;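 further: plate controls were vehicle for no effect and reference inhibitor for full effect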
# * = called active by the depositor; nt = no result given. Sampled rows, rich in hits. Any-hit rate of the full collection: about 2.6%.
SMILES,Yeast life ext,RAM inhibit,Yeast growth inh,RAM efflux-def
CCOC(=O)C(C)Sc1nnc(NC(=O)c2ccc3c(c2)OCO3)s1 (stereo not drawn),nt,3,nt,nt
CC(C)OC(=O)c1ccc(COC(=O)c2cccc(-c3nnc(-c4ccccc4)o3)c2)cc1,6,13*,-23,2
CC1CCCCC1NC1=NCCCS1 (stereo not drawn),nt,1,nt,nt
Cc1ccc(S(=O)(=O)N2c3cc(C)ccc3OCC2C(C)(C)C)cc1 (stereo not drawn),-1,13*,-24,4
CC(C)[C@H](NS(=O)(=O)c1ccccc1)C(=O)OCC(=O)Nc1ccccc1Sc1ccccc1,11,15*,-24,6
Clc1ccc(-c2nc(/C=N/N3CCOCC3)c3ccccn23)cc1,nt,0,nt,nt
N#Cc1ccc(CSc2nnc(-c3c[nH]c4ccccc34)n2-c2ccccc2)cc1,nt,12*,nt,2
Cc1ccc(C(=O)NC(N2CCCC2)C(Cl)(Cl)Cl)cc1 (stereo not drawn),-9,2,26,nt
CN1CCN(C(=O)c2ccc3c(=O)n(Cc4ccco4)c(=S)[nH]c3c2)CC1,-11,0,-66,nt
CCC(=O)NC(=S)Nc1ccccc1C(=O)OC,-6,4,9,nt
Cc1c(Cl)cnc(NC(=O)CSc2nncs2)c1Cl,-1,0,-42,nt
Cc1cccc(C(=O)NCc2nnc(SCC(=O)NC(C)c3ccccc3)n2C)c1 (stereo not drawn),-6,-1,1,nt
CCOC(=O)c1cc(-c2ccccc2)sc1NC(=O)C(C)OC(=O)c1cccnc1OCC (stereo not drawn),3,12*,-14,6
COCCn1c(SCC(=O)Nc2nnc(C)s2)nnc1-c1ccncc1,-4,0,-6,nt
CC(C)(C)C(=O)[C@H]1[C@H](c2ccccc2)[C@@]2(N=C(c3ccccc3)OC2=O)C2c3ccccc3C=NN21 (stereo partly drawn),11,4,-64,nt
Cc1ccccc1-c1nnn(CC(=O)Nc2ccc3c(c2)OCO3)n1,nt,4,nt,nt
COc1ccc(/C=C/C(=O)OCC(=O)Nc2c(C)cccc2C)cc1,nt,3,nt,nt
Cc1noc(NS(=O)(=O)c2ccc(NC(=O)C34CC5CC(C3)CC(n3cnc(Cl)n3)(C5)C4)cc2)c1C,-2,1,11,nt
CC(=O)c1ccc(OCc2ccc(Oc3c(Cl)cccc3[N+](=O)[O-])cc2)cc1,5,13*,-14,1
COc1ccc(COc2ccsc2C(=O)Nc2ccc(Cl)c(Cl)c2)cc1,-22,14*,-49,2
O=C(COc1ccccc1Cl)Nc1cc(Cl)ccc1Oc1ccccc1,-14,14*,-20,4
COc1ccccc1CNC(=O)C(CC(C)C)NS(=O)(=O)c1ccc2c(c1)oc(=O)n2C (stereo not drawn),-1,4,-1,nt
Cc1ccc(NS(=O)(=O)c2ccc(OCC(=O)NCc3ccncc3)cc2)cc1,-6,3,2,nt
COc1ccccc1OCCC(=O)OCC(=O)c1c(N)n(C)c(=O)n(C)c1=O,nt,2,nt,nt
CCC(NC(=O)c1ccccc1NC(=O)c1ccc(C)cc1)C(=O)O (stereo not drawn),-4,1,-15,nt
SMILES,Yeast life ext,RAM inhibit,Yeast growth inh,RAM efflux-def
C=C1c2cc(C)ccc2NC(=O)N1c1ccccc1,-2,1,-26,nt
C=CCN1N=C(/C=C/c2ccc(C)cc2)CCC1=O,nt,0,nt,nt
CCCC(=O)NC(=S)Nc1ccc(S(=O)(=O)Nc2ccc(OCC)cc2)cc1,6,1,-38,nt
COc1ccc(CS(=O)c2nc(C)cc(C)c2S(C)(=O)=O)cc1 (stereo not drawn),nt,3,nt,nt
CCCN(CC1CC1)C(=O)COC(=O)c1[nH]c(C)c(C(=O)OCC)c1C,-9,2,1,nt
Cc1cccc(NC(=O)c2sc(C)nc2C)c1,nt,-1,-16,nt
O=C(c1cccs1)N(CC1CCCO1)c1nc(-c2ccccc2)cs1 (stereo not drawn),-9,16*,-32,2
COc1ccc(Nc2nnc(SCC(=O)NC(=O)Nc3ccc4c(c3)OCCO4)s2)cc1,nt,6,nt,nt
COc1ccc(NC(=O)c2cc(-c3cccc(OC)c3)on2)cc1,nt,1,nt,nt
O=C(CSc1cn(Cc2ccccc2)c2ccccc12)NCc1ccc(F)cc1,10,7,-39,nt
CCCCOc1ccc(CNn2c(C)nc3ccccc3c2=O)cc1,-8,15*,-46,2
CC(C)c1ccc(N=C(N)N=C(N)N)cc1,nt,0,nt,nt
CC(=O)N1CCN(c2ccccc2NC(=O)COc2ccc(Cl)cc2Cl)CC1,-11,2,-19,nt
COc1cc(NC(=O)CN2C(=O)NC(c3ccccc3)(c3ccccc3)C2=O)c(C)cc1[N+](=O)[O-],-1,6,-23,nt
O=C(NCc1ccco1)C1CCCCC1,nt,1,nt,nt
CN(C)C(CNc1ccc([N+](=O)[O-])cc1C#N)c1ccccc1 (stereo not drawn),nt,3,nt,nt
N#C/C(=C\c1ccccc1)c1nc2ncccc2[nH]1,-9,1,-32,nt
Cc1ccc(Cl)cc1NC(=O)CC1NCCNC1=O (stereo not drawn),nt,2,-22,nt
CN(Cc1nc2ccccc2c(=O)[nH]1)Cc1nc2ccsc2c(=O)[nH]1,nt,0,nt,nt
CCCN(N=Nc1cccc([N+](=O)[O-])c1)c1cccc([N+](=O)[O-])c1,-10,12*,-43,3
CCOC(=O)CSc1nc2ccccc2c(=O)n1CC1CCCC1,nt,18*,-8,1
CSc1ccc(/C=C(\C#N)C(=O)NC2CCCCC2C)cc1 (stereo not drawn),9,8,-60,nt
NC(=O)CC[C@H](NC(=O)c1ccc(F)cc1)C(=O)OCC(=O)NCc1ccc(F)cc1,nt,2,nt,nt
CCOC(=O)c1c(NC(=O)COC(=O)CCS(=O)(=O)c2ccc(C)cc2)sc(C)c1C,4,14*,-9,3
CCCOC(=O)c1ccc(Oc2c(-c3ccc(OCC)cc3O)n[nH]c2C)cc1,-12,15*,-68,5
SMILES,Yeast life ext,RAM inhibit,Yeast growth inh,RAM efflux-def
COc1ccc(OC)c(-c2cc(C(=O)N3CCc4ccccc4C3)no2)c1,44*,12*,-49,2
CN(C)S(=O)(=O)c1ccc2[nH]cc(/C=C/c3nc4ccccc4c(=O)n3-c3ccccc3)c2c1,-3,13*,-34,6
O=C(COC(=O)c1cc(-c2cccc(Br)c2)nc2ccccc12)NCC1CCCO1 (stereo not drawn),nt,15*,nt,3
O=C(O)c1nc(-c2ccccc2)n(-c2cccc(C(F)(F)F)c2)n1,nt,1,nt,nt
CCCCN(CCCC)c1nc2ccccc2nc1NS(=O)(=O)c1ccc(NC(C)=O)cc1,-7,5,-35,nt
CCOC(=O)c1oc2ccc(/C=N/O)c(Cl)c2c1C,nt,1,nt,nt
COc1ccccc1OCC(=O)N(Cc1nc(-c2ccccc2)no1)C1CCCCC1,-1,13*,-47,2
CCOc1ccccc1N1CCN(C(=O)C(Sc2ccccc2)c2ccccc2)CC1 (stereo not drawn),20,6,-29,nt
COc1cc(C(=O)Nc2cccc(-c3cn4cccnc4n3)c2)cc(OC)c1OC,nt,1,nt,nt
